IC50 data for 34 compounds are collected here from ChEMBL document CHEMBL4261486, “2-Arylaminobenzothiazole-arylpropenone conjugates as tubulin polymerization inhibitors” (Medchemcomm, 2017).

Holding throughout (type): functional, cell-based
One test has as its system MDA-MB-231. Kind of test: Antiproliferative activity against human MDA-MB-231 cells after 48 hrs by sulforhodamine B assay. As to conditions: MDA-MB-231, 48 h. In a few lines: (§1)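 Cells grown in DMEM with 10% FBS at 37 °C under 5% CO2. Plated cells were allowed 24 h before drug, then exposed continuously for 48 h at 0.01, 0.1, 1, 10 and 100 μM. Monolayers were fixed with cold 10% TCA for 1 h at 4 °C and stained with 0.057% SRB in 1% acetic acid for 30 min. Bound dye was read at 510 nm. IC50 is the 50% growth-inhibitory concentration, using time-zero and control readings.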

A further test has as its system A549. Kind of test: Antiproliferative activity against human A549 cells after 48 hrs by sulforhodamine B assay. As to conditions: A549, 48 h. In a few lines:
as §1
For orientation: Sulforhodamine B stains cellular protein and so reports cell mass.

The next test relates to HeLa. Kind of test: Antiproliferative activity against human HeLa cells after 48 hrs by sulforhodamine B assay. In a few lines:
as §1

The test system of another test is MIA PaCa-2. Kind of test: Antiproliferative activity against human MIAPaCa2 cells after 48 hrs by sulforhodamine B assay. As to conditions: MIA PaCa-2, 48 h. In a few lines:
as §1

As a reminder, the IC50 is the concentration at which inhibition is half-maximal. Read a low IC50 as greater potency. `COc1ccc(C(=O)/C=C\Nc2ccc(-c3nc4cc(OC)c(OC)c(OC)c4s3)cc2)cc1[N+](=O)[O-]`: the IC50 in the test with MDA-MB-231 was determined as 17.1 µM; with A549, 21.2 µM; in the test on HeLa, 11.4 µM; with MIA PaCa-2, 15.9 µM.

As to `COc1ccc2nc(-c3ccc(N/C=C\C(=O)c4cc(OC)c(OC)c(OC)c4)cc3)sc2c1`, the IC50 with MDA-MB-231 stood at 19.6 µM; in the test on A549, 12.1 µM; in the test with HeLa, 14.1 µM; in the test with MIA PaCa-2 it was 31.1 µM.

As to `COc1cc(OC)c2sc(-c3ccc(N/C=C\C(=O)c4cc(OC)c(OC)c([N+](=O)[O-])c4)c(C)c3)nc2c1`, the IC50 in the test with MDA-MB-231 worked out at 7.4 µM; in the test with A549 it was 15.4 µM; in the test with HeLa, 11.4 µM; with MIA PaCa-2 it was 10.4 µM.

`COc1cc(OC)c2sc(-c3ccc(N/C=C\C(=O)c4ccc(OC)c(F)c4)c(C)c3)nc2c1`: the IC50 with MDA-MB-231 was found to be 13.3 µM; with A549, 15.3 µM; with HeLa it was 14.7 µM; with MIA PaCa-2 it was 16.3 µM.

For `COc1ccc2nc(-c3ccc(N/C=C\C(=O)c4ccc(OC)c([N+](=O)[O-])c4)cc3)sc2c1`, the IC50 with MDA-MB-231 is 17.6 µM; with A549 it was 13.6 µM; in the test on HeLa, 17.6 µM; in the test on MIA PaCa-2 it was 23.6 µM.

Take `COc1ccc(C(=O)/C=C\Nc2ccc(-c3nc4cc(OC)c(OC)c(OC)c4s3)cc2C)cc1O`: the IC50 came out at 12.4 µM in the test with MDA-MB-231, 15.4 µM in the test with A549, 11.4 µM in the test on HeLa and 15.4 µM in the test on MIA PaCa-2.

`COc1cc(OC)c2sc(-c3ccc(N/C=C\C(=O)c4ccc(OC)c(O)c4)c(C)c3)nc2c1`: the IC50 with MDA-MB-231 was 3.1 µM; in the test with A549, 14.3 µM; with HeLa, 16.1 µM; in the test with MIA PaCa-2, 22.1 µM.

As to `COc1ccc(C(=O)/C=C\Nc2ccc(-c3nc4cc(OC)c(OC)c(OC)c4s3)cc2)cc1F`, the IC50 in the test on MDA-MB-231 is 16.5 µM; with A549 it was 15.5 µM; in the test on HeLa it was 7.3 µM; in the test on MIA PaCa-2, 19.4 µM.

Consider `COc1ccc2nc(-c3ccc(N/C=C\C(=O)c4cc(OC)c(OC)c([N+](=O)[O-])c4)c(C)c3)sc2c1`, for which the IC50 in the test with MDA-MB-231 is 5.05 µM; in the test with A549, 22.1 µM; in the test on HeLa it was 12.1 µM; with MIA PaCa-2, 12 µM.

As for `COc1ccc(C(=O)/C=C\Nc2ccc(-c3nc4cc(OC)c(OC)c(OC)c4s3)cc2C)cc1[N+](=O)[O-]`, the IC50 in the test with MDA-MB-231 came out at 12.4 µM; with A549, 9.1 µM; in the test with HeLa it was 13.4 µM; in the test on MIA PaCa-2 it was 23.4 µM.

For `COc1cc(OC)c2sc(-c3ccc(N/C=C\C(=O)c4cc(OC)c(OC)c([N+](=O)[O-])c4)cc3)nc2c1`, the IC50 in the test with MDA-MB-231 came out at 3.06 µM; in the test on A549 it was 13 µM; in the test with HeLa, 19 µM; in the test with MIA PaCa-2, 12.7 µM.

`COc1cc(C(=O)/C=C\Nc2ccc(-c3nc4cc(OC)c(OC)c(OC)c4s3)cc2C)cc([N+](=O)[O-])c1OC`: the IC50 in the test with MDA-MB-231 was determined as 12.8 µM; with A549 it was 17.4 µM; with HeLa, 13.1 µM; in the test on MIA PaCa-2, 22 µM.

In the case of `COc1cc(C(=O)/C=C\Nc2ccc(-c3nc4cc(OC)c(OC)c(OC)c4s3)cc2)cc(OC)c1OC`, the IC50 is 16.5 µM in the test on MDA-MB-231, 15.5 µM with A549, 5.3 µM in the test on HeLa and 29.1 µM in the test on MIA PaCa-2.

`COc1cc(OC)c2sc(-c3ccc(N/C=C\C(=O)c4cc(OC)c(OC)c(OC)c4Br)c(C)c3)nc2c1`: the IC50 in the test with MDA-MB-231 was found to be 17.3 µM; in the test with A549 it was 14 µM; in the test with HeLa it was 14.7 µM; in the test with MIA PaCa-2, 16 µM.

For the compound `COc1cc(OC)c2sc(-c3ccc(N/C=C\C(=O)c4cc(OC)c(OC)c(OC)c4)cc3)nc2c1`, the IC50 in the test with MDA-MB-231 was 15.8 µM; in the test with A549, 21.8 µM; in the test on HeLa, 17.8 µM; in the test on MIA PaCa-2 it was 26.8 µM.

For the compound `COc1cc(C(=O)/C=C\Nc2ccc(-c3nc4cc(OC)c(OC)c(OC)c4s3)cc2C)cc(OC)c1OC`, the IC50 in the test with MDA-MB-231 was found to be 12.9 µM; in the test on A549 it was 23.3 µM; with HeLa, 11.1 µM; with MIA PaCa-2 it was 22.8 µM.

Regarding `COc1ccc2nc(-c3ccc(N/C=C\C(=O)c4ccc(OC)c(O)c4)cc3)sc2c1`, the IC50 came to 18.9 µM with MDA-MB-231, 12.8 µM in the test with A549, 6.9 µM in the test with HeLa and 21.9 µM in the test with MIA PaCa-2.

Regarding `COc1cc(OC)c2sc(-c3ccc(N/C=C\C(=O)c4cc(OC)c(OC)c(OC)c4Br)cc3)nc2c1`, the IC50 in the test on MDA-MB-231 turned out to be 16.1 µM; in the test on A549, 12 µM; in the test with HeLa, 10.3 µM; in the test on MIA PaCa-2 it was 19 µM.

Take `COc1ccc2nc(-c3ccc(N/C=C\C(=O)c4ccc(OC)c(O)c4)c(C)c3)sc2c1`: the IC50 is 14 µM with MDA-MB-231, 18 µM with A549, 12 µM in the test on HeLa and 17 µM in the test with MIA PaCa-2.

For `COc1ccc2nc(-c3ccc(N/C=C\C(=O)c4ccc(OC)c([N+](=O)[O-])c4)c(C)c3)sc2c1`, the IC50 with MDA-MB-231 came out at 17.6 µM; in the test with A549 it was 13.6 µM; in the test on HeLa, 17.6 µM; with MIA PaCa-2, 23.6 µM.

`COc1ccc(C(=O)/C=C\Nc2ccc(-c3nc4cc(OC)c(OC)c(OC)c4s3)cc2)cc1O`: the IC50 amounted to 18.1 µM with MDA-MB-231, 23 µM in the test with A549, 14.1 µM in the test on HeLa and 32.8 µM with MIA PaCa-2.

Turning to `COc1cc(C(=O)/C=C\Nc2ccc(-c3nc4cc(OC)c(OC)c(OC)c4s3)cc2C)c(Br)c(OC)c1OC`, the IC50 was 7.3 µM in the test on MDA-MB-231, 10.3 µM with A549, 14.3 µM with HeLa and 24.3 µM in the test on MIA PaCa-2.

As to `COc1cc(C(=O)/C=C\Nc2ccc(-c3nc4cc(OC)c(OC)c(OC)c4s3)cc2)c(Br)c(OC)c1OC`, the IC50 stood at 15.6 µM in the test on MDA-MB-231, 13.6 µM with A549, 6.6 µM in the test on HeLa and 23.2 µM in the test on MIA PaCa-2.

Consider `COc1ccc2nc(-c3ccc(N/C=C\C(=O)c4cc(OC)c(OC)c(OC)c4Br)c(C)c3)sc2c1`, for which the half-maximal inhibitory concentration (IC50) was found to be 9.4 µM in the test on MDA-MB-231, 6.4 µM in the test on A549, 13.4 µM in the test with HeLa and 23.4 µM in the test with MIA PaCa-2.

Take `COc1cc(OC)c2sc(-c3ccc(N/C=C\C(=O)c4ccc(OC)c(O)c4)cc3)nc2c1`: the IC50 in the test on MDA-MB-231 amounted to 7.61 µM; in the test with A549, 10.6 µM; in the test on HeLa, 12.1 µM; in the test with MIA PaCa-2, 11.6 µM.

Consider `COc1ccc2nc(-c3ccc(N/C=C\C(=O)c4cc(OC)c(OC)c(OC)c4)c(C)c3)sc2c1`, for which the half-maximal inhibitory concentration (IC50) is 17 µM with MDA-MB-231, 11.1 µM in the test with A549, 16.1 µM with HeLa and 10 µM in the test with MIA PaCa-2.

For the compound `COc1cc(OC)c2sc(-c3ccc(N/C=C\C(=O)c4ccc(OC)c([N+](=O)[O-])c4)c(C)c3)nc2c1`, the IC50 is 10.8 µM in the test with MDA-MB-231, 12.1 µM in the test with A549, 9.39 µM in the test with HeLa and 13.9 µM in the test with MIA PaCa-2.

Consider `COc1ccc2nc(-c3ccc(N/C=C\C(=O)c4cc(OC)c(OC)c(OC)c4Br)cc3)sc2c1`, for which the IC50 in the test with MDA-MB-231 stood at 11.1 µM; with A549, 6 µM; in the test on HeLa it was 8.02 µM; with MIA PaCa-2 it was 14.7 µM.

With `COc1cc(C(=O)/C=C\Nc2ccc(-c3nc4cc(OC)c(OC)c(OC)c4s3)cc2)cc([N+](=O)[O-])c1OC`, the IC50 in the test with MDA-MB-231 is 9.8 µM; in the test with A549 it was 11.8 µM; with HeLa, 7.8 µM; in the test on MIA PaCa-2 it was 15.8 µM.

As to `COc1cc(OC)c2sc(-c3ccc(N/C=C\C(=O)c4cc(OC)c(OC)c(OC)c4)c(C)c3)nc2c1`, the IC50 with MDA-MB-231 was found to be 13.8 µM; with A549, 14.4 µM; in the test on HeLa, 16.4 µM; in the test on MIA PaCa-2, 17 µM.

As to `COc1cc(OC)c2sc(-c3ccc(N/C=C\C(=O)c4ccc(OC)c([N+](=O)[O-])c4)cc3)nc2c1`, the IC50 in the test on MDA-MB-231 came to 12.9 µM; in the test with A549 it was 5.8 µM; in the test with HeLa it was 12.9 µM; in the test with MIA PaCa-2, 2.9 µM.

With `COc1ccc(C(=O)/C=C\Nc2ccc(-c3nc4cc(OC)c(OC)c(OC)c4s3)cc2C)cc1F`, the IC50 stood at 2.9 µM in the test with MDA-MB-231, 1.69 µM in the test on A549, 1.2 µM in the test with HeLa and 1.8 µM in the test with MIA PaCa-2.

As for `COc1ccc2nc(-c3ccc(N/C=C\C(=O)c4cc(OC)c(OC)c([N+](=O)[O-])c4)cc3)sc2c1`, the IC50 was 7.61 µM in the test with MDA-MB-231, 21.6 µM in the test on A549, 16.1 µM in the test on HeLa and 25.6 µM with MIA PaCa-2.

For the compound `COc1cc(OC)c2sc(-c3ccc(N/C=C\C(=O)c4ccc(OC)c(F)c4)cc3)nc2c1`, the IC50 with MDA-MB-231 worked out at 6.7 µM; with A549 it was 5.3 µM; in the test with HeLa, 7.3 µM; in the test on MIA PaCa-2, 4.3 µM.
